From ChEMBL document CHEMBL2040794, “Synthesis and structure-activity analysis of new phosphonium salts with potent activity against African trypanosomes” (J Med Chem, 2012)
The source made the active and inactive calls. The rule behind the calls is not given here.

What was measured:
[1] = test system: Trypanosoma brucei brucei; assay: Antitrypanosomal activity against wild type Trypanosoma brucei brucei Lister 427 after 3 days by alamar blue assay; assay type: functional, organism-based; settings: Trypanosoma brucei, Lister 427, 72 h
Outline: (§1)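 Bloodstream-form T. b. brucei (wild-type s427; TbAT1-KO, made from s427 by TbAT1 deletion; B48, selected from TbAT1-KO in vitro on pentamidine, lacking functional HAPT1). Cells were exposed to compound for 48 h, then resazurin (Alamar blue) was added for a further 24 h. A single fluorescence reading gave EC50.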

[2] = test system: Trypanosoma brucei brucei; assay: Antitrypanosomal activity against diminazene-, pentamidine-, and melaminophenyl arsenical-resistant HAPT1-deficient Trypanosoma brucei brucei B48 after 3 days by alamar blue assay; assay type: functional, organism-based; settings: Trypanosoma brucei, B48, 72 h; outline: as §1
[3] = test system: Trypanosoma brucei brucei; assay: Antitrypanosomal activity against Trypanosoma brucei brucei bloodstream forms assessed as decrease in cell count at 0.25 uM treated for 48 hrs followed by washout after 4 hrs by hemocytometric analysis; assay type: functional, organism-based
Outline: (§2)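 T. b. brucei bloodstream forms seeded at 10⁵ cells/mL with 0.25 μM compound; drug removed by centrifugation (1100g) after 30 min or 4 h and cells resuspended in drug-free fresh medium, or fresh medium still containing 0.25 μM compound; drug-free control run alongside. Growth followed over 48 h by microscopic hemocytometer counts in triplicate, averages reported.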

L6 = assay: Cytotoxicity against rat L6 cells after 72 hrs by alamar blue assay; assay type: cell-based; settings: Rattus norvegicus, L6, 72 h
[4] = test system: Trypanosoma brucei brucei; assay: Antitrypanosomal activity against Trypanosoma brucei brucei bloodstream forms assessed as decrease in cell count at 0.25 uM treated for 48 hrs followed by washout after 30 mins and measured after 48 hrs by hemocytometric analysis; assay type: functional, organism-based; outline: as §2
[5] = test system: Trypanosoma brucei brucei; assay: Antitrypanosomal activity against Trypanosoma brucei brucei bloodstream forms assessed as decrease in cell count at 0.25 uM treated for 48 hrs followed by washout after 4 hrs measured after 44 hrs by hemocytometric analysis; assay type: functional, organism-based; outline: as §2
[6] = test system: Trypanosoma brucei brucei; assay: Antitrypanosomal activity against diminazene aceturate-resistant TbAT1 gene-deficient Trypanosoma brucei brucei AT1-KO after 3 days by alamar blue assay; assay type: functional, organism-based; settings: Trypanosoma brucei, AT1-KO, 72 h; outline: as §1
[7] = test system: Trypanosoma brucei rhodesiense; assay: Antitrypanosomal activity against Trypanosoma brucei rhodesiense STIB900 infected in rat L6 cells after 72 hrs by alamar blue assay; assay type: functional, organism-based; settings: Trypanosoma brucei, STIB900, 72 h
[8] = Cytotoxicity against human HEK cells after 3 days by alamar blue assay; assay type: cell-based, HEK293; settings: Homo sapiens, HEK293, 72 h
Outline: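 Human embryonic kidney cells tested by resazurin (Alamar blue) assay: 48 h with compound, then 24 h more after dye addition, single reading; EC₅₀ derived.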

[9] = Selectivity index, ratio of EC50 for human HEK cells to EC50 for wild type Trypanosoma brucei brucei Lister 427; assay type: toxicity, cell-based, HEK293; settings: HEK cells, read-out: Ratio EC50
Outline: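 Ratio of EC₅₀ in HEK cells to EC₅₀ in wild-type T. b. brucei s427, both from resazurin assays.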

[10] = test system: Trypanosoma brucei brucei; assay: Resistance factor, ratio of EC50 for diminazene-, pentamidine-, and melaminophenyl arsenical-resistant HAPT1-deficient Trypanosoma brucei brucei B48 to EC50 for wild type Trypanosoma brucei brucei Lister 427; assay type: functional
Outline: (§3)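 Resistance factor is the EC50 in the resistant line (TbAT1-KO or B48) divided by the EC50 in wild-type s427. […] Resistant and wild-type EC50s were compared by Student t-test.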

[11] = Selectivity index, ratio of EC50 for rat L6 cells to EC50 for Trypanosoma brucei rhodesiense STIB900; assay type: toxicity, cell-based; settings: L6 cells, read-out: Ratio EC50
Outline: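 Ratio of EC₅₀ in L6 cells to EC₅₀ against T. b. rhodesiense STIB900, both from Alamar blue assays.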

[12] = test system: Trypanosoma brucei brucei; assay: Resistance factor, ratio of EC50 for diminazene aceturate-resistant TbAT1 gene-deficient Trypanosoma brucei brucei AT1-KO to EC50 for wild type Trypanosoma brucei brucei Lister 427; assay type: functional; outline: as §3
[13] = Inhibition of Trypanosoma brucei brucei LAPT1 assessed as [3H]-pentamidine uptake after 120 secs by scintillation counting
Outline: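 LAPT1 transport: late-log trypanosomes from HMI-9/10% FBS culture washed into pH 7.3 HEPES-bicarbonate-glucose buffer; 1 μM final [³H]-pentamidine uptake over 120 s with competitor. Uptake terminated with 2 mM ice-cold pentamidine and oil centrifugation; counted by scintillation, Ki from sigmoid curves; triplicate, at least three separate occasions.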

[14] = Inhibition of Trypanosoma brucei brucei HAPT1 assessed as [3H]-pentamidine uptake after 60 secs by scintillation counting
Outline: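 HAPT1 transport: late-log T. b. brucei grown in HMI-9 + 10% FBS, washed into HEPES/bicarbonate assay buffer with 14 mM glucose, pH 7.3. [³H]-pentamidine at 30 nM final for 60 s with inhibitor; stopped with 2 mM ice-cold unlabeled pentamidine and spin through oil. Scintillation counting, sigmoid fit for Ki; triplicates, ≥3 independent experiments.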

[15] = test system: Trypanosoma brucei brucei; assay: Antitrypanosomal activity against wild type Trypanosoma brucei brucei Lister 427 assessed as decrease in viability at > 3.3 uM after 8 hrs by propidium iodide staining-based fluorescence microscopic analysis; assay type: functional, organism-based
Outline: (§4)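 Real-time propidium iodide integrity assay: 5 × 10⁵ trypanosomes per well in HMI-9 plus 10% FBS containing 9 μM PI, 37 °C, 5% CO₂. Fluorescence read on a plate fluorimeter (ex 544/em 620 nm) every 2 min for 250 cycles, more than 8 h. Strains run in parallel on one plate.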

[16] = test system: Trypanosoma brucei brucei; assay: Antitrypanosomal activity against diminazene-, pentamidine-, and melaminophenyl arsenical-resistant HAPT1-deficient Trypanosoma brucei brucei B48 harboring HAPT mutant gene assessed as decrease in viability at 15 times EC50 after 8 hrs by propidium iodide staining-based fluorescence microscopic analysis; assay type: functional, organism-based
Outline: (§5)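 Trypanosomes at 5 × 10⁵ cells/well in HMI-9 with 10% FBS and 9 μM propidium iodide, with compound at a range of concentrations. Fluorescence (ex 544, em 620 nm) was read every 2 min for 250 cycles (>8 h) at 37 °C and 5% CO2. All three strains ran in parallel on one plate, with drug-free controls.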

[17] = test system: Trypanosoma brucei brucei; assay: Antitrypanosomal activity against diminazene-, pentamidine-, and melaminophenyl arsenical-resistant HAPT1-deficient Trypanosoma brucei brucei B48 harboring HAPT mutant gene assessed as decrease in viability at > 3.3 uM after 8 hrs by propidium iodide staining-based fluorescence microscopic analysis; assay type: functional, organism-based; outline: as §5
[18] = test system: Trypanosoma brucei brucei; assay: Antitrypanosomal activity against diminazene aceturate-resistant TbAT1 gene-deficient Trypanosoma brucei brucei AT1-KO assessed as decrease in viability at 15 times EC50 after 8 hrs by propidium iodide staining-based fluorescence microscopic analysis; assay type: functional, organism-based; outline: as §5
[19] = test system: Trypanosoma brucei brucei; assay: Antitrypanosomal activity against wild type Trypanosoma brucei brucei Lister 427 assessed as decrease in viability at 70 to 120 times EC50 after 8 hrs by propidium iodide staining-based fluorescence microscopic analysis; assay type: functional, organism-based; outline: as §4
[20] = test system: Trypanosoma brucei brucei; assay: Antitrypanosomal activity against diminazene aceturate-resistant TbAT1 gene-deficient Trypanosoma brucei brucei AT1-KO assessed as decrease in viability at > 3.3 uM after 8 hrs by propidium iodide staining-based fluorescence microscopic analysis; assay type: functional, organism-based; outline: as §5
[21] = test system: Trypanosoma brucei brucei; assay: Antitrypanosomal activity against wild type Trypanosoma brucei brucei Lister 427 assessed as decrease in viability at >700 times EC50 after 8 hrs by propidium iodide staining-based fluorescence microscopic analysis; assay type: functional, organism-based; outline: as §4
[22] = test system: Trypanosoma brucei brucei; assay: Antitrypanosomal activity against Trypanosoma brucei brucei bloodstream forms assessed as decrease in cell count at 2 times EC50 after 12 hrs by hemocytometric analysis; assay type: functional, organism-based
Outline: (§6)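 Bloodstream-form T. b. brucei cultures started at 10⁵ cells/mL, with or without a range of compound concentrations (0.05, 0.25, 1 μM for the example shown) present continuously. Cell density tracked over 48 h by manual hemocytometer counts done in triplicate; mean values plotted.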

[23] = test system: Trypanosoma brucei brucei; assay: Antitrypanosomal activity against Trypanosoma brucei brucei bloodstream forms assessed as decrease in cell count at EC50 after 36 hrs by hemocytometric analysis; assay type: functional, organism-based; outline: as §6

For `Cc1ccc([P+](Cc2ccc(Oc3ccc(C[P+](c4ccc(C)cc4)(c4ccc(C)cc4)c4ccc(C)cc4)cc3)cc2)(c2ccc(C)cc2)c2ccc(C)cc2)cc1.[Br-].[Br-]`, the EC50 [1] was 24 nM, the EC50 [2] was 21 nM and the Activity [3] was “Active”. For the same compound, the EC50 (L6) was 2340 nM, the Activity [4] was “inactive” and the Activity [5] was “Active”. The EC50 [6] was 25 nM, the EC50 [7] was 170 nM and the EC50 [8] was 85700 nM. For the same compound, the selectivity ratio [9] was 3570, the “Ratio EC50” value [10] was 0.8 and the selectivity ratio [11] was 14. The “Ratio EC50” value [12] was 1.
With `CCCCCC[P+](CCCCCC)(CCCCCC)Cc1ccc(Cc2ccc(C[P+](CCCCCC)(CCCCCC)CCCCCC)cc2)cc1.[Br-].[Br-]` the EC50 [1] was 33 nM, the EC50 [2] was 39 nM and the Activity [3] was “Active”. The EC50 (L6) was 964 nM, the Activity [4] was “inactive” and the Activity [5] was “Active”. For the same compound, the EC50 [6] was 33 nM, the EC50 [7] was 180 nM and the Ki [13] was 9500 nM. The EC50 [8] was 18100 nM, the selectivity ratio [9] was 543 and the “Ratio EC50” value [10] was 1.2. For the same compound, the selectivity ratio [11] was 5 and the “Ratio EC50” value [12] was 1.
In the case of `C[P+](C)(C)Cc1ccc(C(=O)c2ccc(C[P+](C)(C)C)cc2)cc1`, the EC50 [1] is reported as over 100000 nM, the EC50 [2] is reported as over 100000 nM and the EC50 (L6) is reported as over 173000 nM. It also gave an EC50 [6] of over 100000 nM, an EC50 [7] of 127000 nM and a Ki [13] of over 250000 nM. It also gave a Ki [14] of over 250000 nM.
In the case of `CC(=O)N(c1ccc(C[P+](c2ccc(C)cc2)(c2ccc(C)cc2)c2ccc(C)cc2)cc1)c1ccc(C[P+](c2ccc(C)cc2)(c2ccc(C)cc2)c2ccc(C)cc2)cc1.[Br-].[Br-]`, the EC50 [1] is reported as 320 nM, the EC50 [2] is reported as 290 nM and the EC50 (L6) is reported as 21800 nM. The EC50 [6] was 300 nM, the EC50 [7] was 159 nM and the Ki [13] was 3600 nM. For the same compound, the EC50 [8] was over 300000 nM, the selectivity ratio [9] was over 930 and the “Ratio EC50” value [10] was 0.9. The Ki [14] was 9200 nM, the selectivity ratio [11] was 137 and the “Ratio EC50” value [12] was 0.9.
For `O=C(c1ccc(C[P+](C2CCCCC2)(C2CCCCC2)C2CCCCC2)cc1)c1ccc(C[P+](C2CCCCC2)(C2CCCCC2)C2CCCCC2)cc1.[Br-].[Br-]`, the EC50 [1] was 140 nM, the EC50 [2] was 250 nM and the EC50 (L6) was 32700 nM. It also gave an EC50 [6] of 230 nM, an EC50 [7] of 197 nM and a Ki [13] of 39000 nM. For the same compound, the EC50 [8] was over 300000 nM, the selectivity ratio [9] was over 2100 and the “Ratio EC50” value [10] was 1.8. For the same compound, the selectivity ratio [11] was 166 and the “Ratio EC50” value [12] was 1.6.
With `CCCCC[P+](CCCCC)(CCCCC)Cc1ccc(C(=O)c2ccc(C[P+](CCCCC)(CCCCC)CCCCC)cc2)cc1.[Br-].[Br-]` the Activity [15] was “Active”, the Activity [16] was “Active” and the Activity [17] was “Active”. It also gave an EC50 [1] of 200 nM, an EC50 [2] of 180 nM and an EC50 (L6) of 8700 nM. The Activity [18] was “Active”, the EC50 [6] was 170 nM and the EC50 [7] was 289 nM. It also gave a Ki [13] of 2200 nM, an EC50 [8] of 66800 nM and a selectivity ratio [9] of 338. For the same compound, the “Ratio EC50” value [10] was 0.9, the Ki [14] was 5200 nM and the Activity [19] was “Active”. For the same compound, the Activity [20] was “Active”, the selectivity ratio [11] was 30 and the “Ratio EC50” value [12] was 0.8.
With `Cc1ccc(C[P+](c2ccccc2)(c2ccccc2)c2ccccc2)cc1` the Activity [21] was “Active”.
`N=C(N)c1ccc(OCCCCCOc2ccc(C(=N)N)cc2)cc1` [PENTAMIDINE] showed an EC50 [1] of 8 nM, an EC50 [2] of 567 nM and an EC50 [6] of 9 nM. For the same compound, the Ki [13] was 56200 nM, the “Ratio EC50” value [10] was 70.9 and the Ki [14] was 36 nM. For the same compound, the “Ratio EC50” value [12] was 1.1.
With `CCCCCC[P+](CCCCCC)(CCCCCC)Cc1ccc(Oc2ccc(C[P+](CCCCCC)(CCCCCC)CCCCCC)cc2)cc1.[Br-].[Br-]` the Activity [22] was “Active”, the EC50 [1] was 37 nM and the EC50 [2] was 41 nM. The Activity [3] was “Active”, the EC50 (L6) was 1030 nM and the Activity [23] was “Active”. For the same compound, the Activity [4] was “inactive”, the Activity [5] was “Active” and the EC50 [6] was 45 nM. The EC50 [7] was 109 nM, the Ki [13] was 7200 nM and the EC50 [8] was 22100 nM. The selectivity ratio [9] was 593, the “Ratio EC50” value [10] was 1.1 and the Ki [14] was 53000 nM. The selectivity ratio [11] was 9 and the “Ratio EC50” value [12] was 1.2.
